For 18 molecules, IC50, Activity and inhibition results are on record in ChEMBL document CHEMBL4834456, “Discovery of 3,4-dihydrobenzo[f][1,4]oxazepin-5(2H)-one derivatives as a new class of ROCK inhibitors for the treatment of glaucoma” (Bioorg Med Chem Lett, 2021).

In data set [1] the target is T1, Rho-associated protein kinase 1 (Homo sapiens, UniProt Q13464). Kind of data set: Inhibition of wild type partial length human ROCK1 (M1 to R415 residues) expressed in mammalian expression system by Euro-fins kinase profiler assay. The essentials: (§1)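 IC50 values from the Eurofins Kinase Profiler service; averages of two independent experiments, mean ± SD.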
Target sequence in this assay (Q13464 whole entry, the tested form may be a part): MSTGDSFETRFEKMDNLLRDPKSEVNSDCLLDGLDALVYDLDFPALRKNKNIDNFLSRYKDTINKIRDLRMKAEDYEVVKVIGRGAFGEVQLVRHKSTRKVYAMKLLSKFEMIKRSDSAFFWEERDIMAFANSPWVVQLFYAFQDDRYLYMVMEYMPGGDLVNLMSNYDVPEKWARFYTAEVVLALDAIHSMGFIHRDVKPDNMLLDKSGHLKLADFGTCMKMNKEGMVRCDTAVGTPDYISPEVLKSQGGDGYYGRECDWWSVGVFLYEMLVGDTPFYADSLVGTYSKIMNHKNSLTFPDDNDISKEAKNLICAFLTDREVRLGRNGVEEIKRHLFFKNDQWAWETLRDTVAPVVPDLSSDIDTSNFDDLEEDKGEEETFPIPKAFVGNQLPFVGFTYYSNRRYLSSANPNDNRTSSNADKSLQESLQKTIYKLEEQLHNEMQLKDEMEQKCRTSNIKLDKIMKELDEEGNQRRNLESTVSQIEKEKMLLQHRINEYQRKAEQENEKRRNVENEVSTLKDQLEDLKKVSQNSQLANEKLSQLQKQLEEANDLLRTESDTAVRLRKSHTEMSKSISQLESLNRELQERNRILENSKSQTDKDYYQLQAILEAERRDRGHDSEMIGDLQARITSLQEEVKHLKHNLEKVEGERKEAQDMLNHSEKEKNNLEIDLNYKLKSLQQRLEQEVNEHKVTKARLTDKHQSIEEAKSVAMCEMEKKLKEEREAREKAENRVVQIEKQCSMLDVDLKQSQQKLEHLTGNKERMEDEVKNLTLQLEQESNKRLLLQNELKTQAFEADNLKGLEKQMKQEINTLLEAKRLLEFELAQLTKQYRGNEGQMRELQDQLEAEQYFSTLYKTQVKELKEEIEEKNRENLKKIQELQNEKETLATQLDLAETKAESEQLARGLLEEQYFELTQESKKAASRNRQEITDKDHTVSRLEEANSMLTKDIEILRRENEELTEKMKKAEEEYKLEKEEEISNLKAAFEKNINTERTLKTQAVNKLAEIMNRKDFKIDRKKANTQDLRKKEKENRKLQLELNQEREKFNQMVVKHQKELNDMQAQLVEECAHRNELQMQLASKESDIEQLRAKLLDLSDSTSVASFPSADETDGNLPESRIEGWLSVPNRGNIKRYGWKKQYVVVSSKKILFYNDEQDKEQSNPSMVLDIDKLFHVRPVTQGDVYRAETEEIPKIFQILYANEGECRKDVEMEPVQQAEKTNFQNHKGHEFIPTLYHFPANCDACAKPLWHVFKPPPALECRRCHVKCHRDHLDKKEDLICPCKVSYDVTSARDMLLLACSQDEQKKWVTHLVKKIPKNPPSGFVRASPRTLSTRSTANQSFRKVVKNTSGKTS
Data set [2] has as its target T2, Rho-associated protein kinase 2 (Homo sapiens, UniProt O75116). Kind of data set: Inhibition of wild type partial length human ROCK1 (M1 to T431 residues) expressed in Mammalian expression system by Euro-fins kinase profiler assay. The procedure, abridged:
as §1
Target sequence in this assay (O75116 whole entry, the tested form may be a part): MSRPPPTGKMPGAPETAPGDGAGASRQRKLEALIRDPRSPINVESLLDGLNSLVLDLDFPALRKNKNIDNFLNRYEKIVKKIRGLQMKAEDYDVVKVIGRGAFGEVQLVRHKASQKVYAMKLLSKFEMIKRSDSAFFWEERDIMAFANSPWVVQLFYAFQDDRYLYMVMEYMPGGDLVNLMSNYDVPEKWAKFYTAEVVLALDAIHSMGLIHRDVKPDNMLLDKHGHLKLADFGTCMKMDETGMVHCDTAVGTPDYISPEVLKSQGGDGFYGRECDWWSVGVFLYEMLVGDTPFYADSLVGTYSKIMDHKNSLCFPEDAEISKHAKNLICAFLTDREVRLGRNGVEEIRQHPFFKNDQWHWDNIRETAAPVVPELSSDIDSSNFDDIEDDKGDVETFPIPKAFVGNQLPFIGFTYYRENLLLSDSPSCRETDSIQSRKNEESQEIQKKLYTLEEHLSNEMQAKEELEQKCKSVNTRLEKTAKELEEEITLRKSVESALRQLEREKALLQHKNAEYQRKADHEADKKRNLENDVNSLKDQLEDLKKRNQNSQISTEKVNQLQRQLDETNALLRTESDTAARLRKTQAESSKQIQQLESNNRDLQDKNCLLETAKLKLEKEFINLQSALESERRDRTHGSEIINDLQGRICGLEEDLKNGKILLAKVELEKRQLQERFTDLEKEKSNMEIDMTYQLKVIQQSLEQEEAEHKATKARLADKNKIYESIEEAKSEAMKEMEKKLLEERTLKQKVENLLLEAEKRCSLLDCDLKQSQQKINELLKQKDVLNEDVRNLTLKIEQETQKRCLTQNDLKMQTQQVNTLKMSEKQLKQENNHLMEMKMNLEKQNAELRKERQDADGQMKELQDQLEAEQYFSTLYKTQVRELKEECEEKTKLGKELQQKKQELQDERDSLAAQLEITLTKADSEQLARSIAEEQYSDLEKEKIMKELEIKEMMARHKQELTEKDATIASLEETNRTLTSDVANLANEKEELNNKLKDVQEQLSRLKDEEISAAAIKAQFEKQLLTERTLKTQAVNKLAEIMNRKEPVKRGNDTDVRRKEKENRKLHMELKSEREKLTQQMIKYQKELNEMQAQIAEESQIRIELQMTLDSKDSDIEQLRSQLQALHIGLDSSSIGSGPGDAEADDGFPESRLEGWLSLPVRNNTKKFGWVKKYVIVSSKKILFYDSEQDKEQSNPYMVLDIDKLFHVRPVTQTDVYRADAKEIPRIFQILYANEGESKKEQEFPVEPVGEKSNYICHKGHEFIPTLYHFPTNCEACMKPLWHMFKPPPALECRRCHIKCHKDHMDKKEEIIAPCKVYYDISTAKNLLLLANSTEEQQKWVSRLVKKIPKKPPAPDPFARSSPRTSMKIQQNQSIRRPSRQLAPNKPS

Data set [3] is described as follows: Toxicity in topically treated NZW rabbit assessed as hyperaemia measured after 3 hrs. The arrangement: species or system Oryctolagus cuniculus. Conditions: in vivo, topical_or_ocular.
A further data set relates to Oryctolagus cuniculus. In words: Antiglaucoma activity in topically treated NZW rabbits assessed as reduction of intra ocular pressure measured after 1 hr relative to control. In kind it is functional. The arrangement: scale not given: the % may be the effect or the level left. The essentials:
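Ocular normotensive NZW rabbits received 0.3% eye drops topically in one eye and vehicle in the contralateral eye. IOP was followed over several hours after instillation and expressed as reduction from baseline, with the 1 h reading compared against vehicle.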

Data set [4] has as its target T1, Rho-associated protein kinase 1. In words: Inhibition of ROCK1 (unknown origin) at 10 uM. The procedure, abridged:
(§2)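 Kinase selectivity panel of 100 representative kinases, each tested at a fixed 10 µM; inhibition rate recorded per kinase. Values are averages of two independent experiments, mean ± SD.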
Target sequence in this assay (Q13464 2-1354 limits assumed): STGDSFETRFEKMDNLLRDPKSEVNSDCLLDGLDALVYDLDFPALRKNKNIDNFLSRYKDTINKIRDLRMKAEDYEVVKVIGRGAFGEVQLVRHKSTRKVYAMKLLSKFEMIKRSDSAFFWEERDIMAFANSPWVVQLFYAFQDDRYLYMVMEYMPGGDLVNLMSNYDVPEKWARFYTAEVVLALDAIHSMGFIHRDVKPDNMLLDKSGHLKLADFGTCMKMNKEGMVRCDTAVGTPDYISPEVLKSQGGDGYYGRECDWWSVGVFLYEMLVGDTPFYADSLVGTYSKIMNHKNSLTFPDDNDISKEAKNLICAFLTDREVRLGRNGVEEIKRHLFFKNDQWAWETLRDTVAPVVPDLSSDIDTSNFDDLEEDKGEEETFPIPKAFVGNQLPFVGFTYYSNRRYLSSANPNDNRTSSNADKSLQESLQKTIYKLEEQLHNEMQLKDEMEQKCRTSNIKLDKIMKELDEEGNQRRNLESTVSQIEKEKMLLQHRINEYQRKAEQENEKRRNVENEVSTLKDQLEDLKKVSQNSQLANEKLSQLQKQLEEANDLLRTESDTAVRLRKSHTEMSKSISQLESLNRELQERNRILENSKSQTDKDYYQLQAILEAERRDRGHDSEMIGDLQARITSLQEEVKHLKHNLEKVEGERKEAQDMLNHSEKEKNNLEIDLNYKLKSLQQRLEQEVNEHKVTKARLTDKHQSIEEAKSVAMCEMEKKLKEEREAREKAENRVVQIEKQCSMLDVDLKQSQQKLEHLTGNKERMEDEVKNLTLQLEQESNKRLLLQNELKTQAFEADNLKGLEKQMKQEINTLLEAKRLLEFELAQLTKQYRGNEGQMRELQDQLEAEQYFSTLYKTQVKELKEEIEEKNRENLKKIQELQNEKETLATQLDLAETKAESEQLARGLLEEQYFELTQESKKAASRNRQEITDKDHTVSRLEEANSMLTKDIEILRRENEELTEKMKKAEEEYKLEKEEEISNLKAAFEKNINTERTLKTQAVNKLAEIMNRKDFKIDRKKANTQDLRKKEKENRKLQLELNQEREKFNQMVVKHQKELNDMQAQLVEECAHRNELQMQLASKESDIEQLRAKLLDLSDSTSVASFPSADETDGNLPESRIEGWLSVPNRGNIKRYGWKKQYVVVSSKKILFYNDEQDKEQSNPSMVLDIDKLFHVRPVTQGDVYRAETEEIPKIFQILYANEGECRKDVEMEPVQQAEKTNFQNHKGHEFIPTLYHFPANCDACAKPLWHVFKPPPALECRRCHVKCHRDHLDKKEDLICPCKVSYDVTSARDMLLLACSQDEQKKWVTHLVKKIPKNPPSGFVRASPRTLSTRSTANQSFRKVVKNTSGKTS

The test system of data set [5] is SH-SY5Y. Kind of data set: Effect on MYPT1 expression in human SH-SY5Y cells at 0.1 to 1 uM measured after 12 hrs by western blot assay. In kind it is functional, cell-based. The settings on record: dose 0.1-1 µM. The procedure, abridged: (§3)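 SH-SY5Y cells exposed to compound at 0.1, 0.3 and 1 µM for 12 h. Phospho-MYPT1 assessed by western blot, with immunoblots quantified. Significance versus untreated control by t test.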
For orientation: A western blot detects proteins with antibodies after separation by electrophoresis.

For data set [6], the target named is T2, Rho-associated protein kinase 2. In words: Inhibition of ROCK2 (unknown origin) at 10 uM. The essentials:
as §2
Target sequence in this assay (O75116 whole entry, looked up, the tested form may be a part): as the sequence (O75116 whole entry, the tested form may be a part) above

The target of data set [7] is LIM domain kinase 2 (Homo sapiens) (UniProt P53671). Kind of data set: Inhibition of LIMK2 (unknown origin) at 10 uM. The procedure, abridged: as §2
Data set [8] concerns SH-SY5Y. Kind of data set: Inhibition of human ROCK in human SH-SY5Y cells assessed as inhibition of phosphorylation of MYPT1 at 0.1 to 1 uM measured after 12 hrs by western blot assay. It is filed as cell-based. The settings on record: dose 0.1-1 µM. The essentials:
as §3

The structures appear in SMILES notation. Active and inactive are the calls of the source. No cut-off for these calls is given here. Some results are limits rather than exact numbers.

A word on the IC50: it is the point on the concentration scale where inhibition reaches its midpoint.

LIM domain kinase 2 (Homo sapiens), sequence (P53671 whole entry, looked up, the tested form may be a part): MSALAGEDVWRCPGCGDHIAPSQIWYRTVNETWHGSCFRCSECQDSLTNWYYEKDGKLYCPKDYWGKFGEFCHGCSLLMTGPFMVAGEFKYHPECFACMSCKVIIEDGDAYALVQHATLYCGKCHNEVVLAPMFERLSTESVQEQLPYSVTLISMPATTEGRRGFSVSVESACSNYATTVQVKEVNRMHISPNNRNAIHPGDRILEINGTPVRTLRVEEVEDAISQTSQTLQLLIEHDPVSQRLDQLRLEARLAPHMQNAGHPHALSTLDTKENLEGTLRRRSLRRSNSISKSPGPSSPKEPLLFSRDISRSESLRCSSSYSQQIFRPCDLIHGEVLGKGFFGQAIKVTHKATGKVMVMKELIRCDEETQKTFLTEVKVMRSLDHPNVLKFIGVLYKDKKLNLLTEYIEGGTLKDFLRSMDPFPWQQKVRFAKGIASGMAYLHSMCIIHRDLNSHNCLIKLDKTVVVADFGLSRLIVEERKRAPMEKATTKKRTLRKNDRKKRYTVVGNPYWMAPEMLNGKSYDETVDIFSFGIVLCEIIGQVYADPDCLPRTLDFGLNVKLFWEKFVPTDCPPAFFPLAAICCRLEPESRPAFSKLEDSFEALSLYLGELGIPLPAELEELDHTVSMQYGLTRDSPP

As to `O=C1c2ccc(-c3ccncc3)cc2OCCN1Cc1cccc(C(F)(F)F)c1`, the IC50 worked out at 1960 nM in data set [1] and 133 nM in [2].
In the case of `O=Cc1cccc(CN2CCOc3cc(-c4ccncc4)ccc3C2=O)c1`, the IC50 in [1] stood at 668 nM; in data set [2] it was 29 nM.
With `N#Cc1cccc(CN2CCOc3cc(-c4ccncc4)ccc3C2=O)c1`, the concentration for half-maximal inhibition (IC50) in data set [1] stood at 3100 nM; in data set [2], 50 nM.
For the molecule `COc1cccc(CN2COc3cc(-c4ccc5[nH]ncc5c4)ccc3C2=O)c1`, the IC50 in data set [1] was determined as 1460 nM; in [2] it was 434 nM.
In the same order, the values of `COc1cccc(CN2CCOc3cc(-c4cnc5[nH]ccc5c4)ccc3C2=O)c1` are more than 10000 nM and 5530 nM.
Take `COc1cccc(CN2CCOc3cc(-c4ccc5c(c4)OCO5)ccc3C2=O)c1`: the IC50 in data set [1] and in data set [2] was more than 10000 nM in each case.
As for `COc1cccc(CN2CC(C)(C)Oc3cc(-c4ccc5[nH]ncc5c4)ccc3C2=O)c1`, the figures for the IC50 in data set [1] and in [2] were 6010 nM and 749 nM, respectively.
For `COc1cccc(CN2CCCc3cc(-c4ccc5[nH]ncc5c4)ccc3C2=O)c1`, the IC50 in [1] is more than 10000 nM; in [2] it was 2110 nM.
With `COc1cccc(CN2CCOc3cc(-c4ccc5[nH]ncc5c4)ccc3C2=O)c1`, the results for the IC50 in data set [1] and in data set [2] were 1080 nM and 182 nM, respectively.
For the molecule `COc1cccc(CN2CCOc3cc(-c4ccnc(N)c4)ccc3C2=O)c1`, the IC50 in data set [1] came out at 1140 nM; in [2], 15 nM.
As for `COc1cccc(CN2CCOc3cc(-c4ccnc5[nH]ccc45)ccc3C2=O)c1`, the IC50 in data set [1] was found to be 103 nM; in data set [2], 15 nM.
For the molecule `COc1cccc(CN2CCOc3cc(-c4ccncc4)ccc3C2=O)c1`, the Activity result is on record as “Non-Toxic” in [3] and 34.3% with Oryctolagus cuniculus. Moreover, the inhibition entry (in data set [4]; in data set [6]; in data set [7]; with SH-SY5Y [8]) was “Active” in each case. For the same molecule, the outcome in the data set on SH-SY5Y [5] was inactive. Further, the IC50 worked out at 93 nM in data set [1] and 3 nM in [2].
For the molecule `COC(=O)c1cccc(CN2CCOc3cc(-c4ccncc4)ccc3C2=O)c1`, the values for the IC50 in data set [1] and in data set [2] were 208 nM and 9 nM, respectively.
Turning to `COc1cccc(CN2CCOc3cc(-c4ccc(N)nc4)ccc3C2=O)c1`, the IC50 in data set [1] and in [2] was more than 10000 nM each time.
For `COc1cccc(CN2CCOc3cc(-c4cncnc4)ccc3C2=O)c1`, the IC50 in [1] and in data set [2] was more than 10000 nM throughout.
`COc1cc(CN2CCOc3cc(-c4ccncc4)ccc3C2=O)cc(OC)c1`: the values for the IC50 in [1] and in data set [2] were 4490 nM and 217 nM, respectively.
For `O=C1c2ccc(-c3ccncc3)cc2OCCN1Cc1cccc(OC(F)(F)F)c1`, the IC50 in data set [1] worked out at 9240 nM; in [2], 495 nM.
Take `COc1cccc(CN2CCOc3ccc(-c4ccncc4)cc3C2=O)c1`: the IC50 in [1] was more than 10000 nM; in data set [2] it was 761 nM.
